Scp1 inh = Scp-1 (human) phosphatase inhibition | Recombinant Scp1, phosphopeptide, malachite green phosphate absorbance | AID 493091 | inhibition, % at 20 µM | Q9GZU7 | hit rate 0.88% among 340,000;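 active means inhibition above about 50% at 20 µM, limit read from the data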
Target sequence (Q9GZU7 76-261 limits assumed): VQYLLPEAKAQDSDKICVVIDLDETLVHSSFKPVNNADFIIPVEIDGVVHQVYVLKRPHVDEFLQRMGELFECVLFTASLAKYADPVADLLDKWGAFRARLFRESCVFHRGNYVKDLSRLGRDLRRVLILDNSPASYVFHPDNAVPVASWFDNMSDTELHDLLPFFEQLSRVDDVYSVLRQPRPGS
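Material – SCP-1 phosphatase catalytic domain, residues 76-261 · Buffer or medium – Acidic Tris acetate buffer with magnesium and detergent · Also added – Phospho 17-mer peptide substrate · Compound – single 20 µM dose, 1% DMSO · Times – 45 min room-temperature reaction, 5 min colour, 30 min stabiliser · Technique – Phosphate-binding colour reagent, absorbance read at 630 nm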
DNMT1 block = DNMT1 (human) enzyme inhibition. DNMT1 molecular beacon, Hinp1I cleavage, fluorescence. inhibition (reported as % activation of signal), % at 10 µM. hit rate 0.83% among 360,000. AID 588458; in the data active means inhibition above about 50%
SUMO1-SIM PPI = SUMO1-SIM interaction modulation; inhibition, % at 20 µM; SUMO1 binding to a labelled peptide, TR-FRET, 1 h; hit rate 0.33% among 360,000; P63165; in the data active means inhibition above about 37%
Target sequence (P63165 whole entry, looked up): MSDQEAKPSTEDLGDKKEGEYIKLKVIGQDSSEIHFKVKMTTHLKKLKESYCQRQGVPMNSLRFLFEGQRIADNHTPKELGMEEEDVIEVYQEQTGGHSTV
Rpn11 inh = blocks the human proteasome subunit Rpn11. inhibition, % at 20 µM. human 26S proteasome, Ub4-pepOG fluorescence polarization; 20S core pre-blocked with epoxomicin. O00487. hit rate 0.59% among 360,000;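 active means inhibition at 20 µM, scaled to each plate's controls, above about 33%, limit read from the data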
LMPTP inh = LMPTP (human) inhibition; recombinant LMPTP-A, OMFP fluorogenic substrate, fluorescence intensity; hit rate 0.22% among 360,000; inhibition, % at 20 µM; P24666;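 active means compounds that cut the enzyme signal by at least half of the control window in the single-dose screen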
Target sequence (P24666 whole entry, looked up): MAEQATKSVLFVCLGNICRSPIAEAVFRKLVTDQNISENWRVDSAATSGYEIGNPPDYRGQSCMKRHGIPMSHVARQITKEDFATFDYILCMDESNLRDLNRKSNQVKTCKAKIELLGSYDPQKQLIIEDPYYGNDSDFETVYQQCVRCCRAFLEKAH
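Test system: LMPTP-A, protein tyrosine phosphatase of low molecular weight; Input: 0.625 nM enzyme; Incubation: 50 min dark incubation at room temperature; Signal: endpoint fluorescence intensity from OMFP dephosphorylation; Read-out basis: % inhibition versus control wells.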
STEP inh = inhibitors of human striatal-enriched phosphatase STEP; inhibition, % at 20 µM; hit rate 0.25% among 360,000; AID 588621; recombinant STEP, OMFP fluorogenic substrate, fluorescence; P54829;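 active means inhibition at 20 µM, scaled per plate between control wells, above about 37%, limit read from the data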
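Also added – OMFP at 25 µM · Test system – STEP tyrosine phosphatase · Technique – FITC-channel fluorescence of OMFP product · Schedule – 20 min at room temperature, dark · Evaluation – control-normalized % inhibition with plate pattern correction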
Scp-1 conf = confirmation of human Scp-1 phosphatase inhibitors; recombinant SCP-1 catalytic domain, phosphate release, malachite green absorbance; shares compounds with Scp1 inh; AID 540281; hit rate 61% among 2,500; inhibition, % at 20 µM
Scp-1 MG ctr = counter-screen for Scp-1 inhibitors: colorimetric interference; apparent inhibition (interference), % at 20 µM; shares compounds with Scp1 inh; Colorimetric interference counterscreen, malachite green absorbance 630 nm; 2,500 tested, under 10 active;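 further: compounds added after enzyme reaction finished so only phosphate colour detection is probed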
Scp1 DSF = binds human Scp-1, shifting its melting temperature. shares compounds with Scp1 inh. Recombinant SCP1, Sypro Orange thermal shift Tm. thermal shift relative to vanadate control, % at 40 µM. hit rate 25% among 1,500. AID 540329;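 active means substances whose mean melting-temperature shift, as a percentage of the reference inhibitor's shift, reaches about 5.3%, limit read from the data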
Of the large screens only hits and unclear results are named; the others gave an inactive call (follow-up assays come after a bar, where shown). This is a sample that favours compounds with a hit; in the whole collection about 2.3% have one here.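 How the source made its calls, unless noted: active means inhibition of at least 30% at 20 µM; inactive means the rest.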

O=C(CCCOc1ccc(Cl)cc1Cl)N/N=C/c1cccc([N+](=O)[O-])c1	Scp1 inh 92 | Scp-1 conf 55 | Scp-1 MG ctr inactive | Scp1 DSF inactive
CCOC(=O)N1CCN(c2c(NCC3CCCO3)c(=O)c2=O)CC1 (configuration not stated)	Scp1 inh 82 | Scp-1 conf inactive | Scp-1 MG ctr inactive
NCCCC[C@@H]1NC(=O)[C@H](CCC(=O)O)NC(=O)c2cc([N+](=O)[O-])cc(I)c2SC[C@@H](C(=O)NCC(N)=O)NC1=O	none
S=C(Nc1ccc(Cl)cc1)c1nc2ccccc2s1	none
CC(NC(=O)CCNS(=O)(=O)c1ccccc1)c1ccccc1 (configuration not stated)	Scp1 inh 51 | Scp-1 conf inactive | Scp-1 MG ctr inactive
CCOc1ccc(NC(=O)CN(C)C(=O)c2ccc(N3CCCC3)c([N+](=O)[O-])c2)cc1OCC	Scp1 inh 52.7 | Scp-1 conf inactive | Scp-1 MG ctr inactive
COc1ccc(C2=CC3=C(Br)C(=O)C(C)(OC(=O)c4ccco4)C(=O)C3=CO2)cc1 (configuration not stated)	none
COc1ccc(S(=O)(=O)/N=C2\C=C(Nc3ccc(O)cc3)C(=O)c3ccccc32)cc1	none
C/C=C\C=C/C(=O)Nc1cccc(C2=NOC3(C2)C[C@@H](C(N)=O)N(C(=O)/C=C/CC)C3)c1 (some centres not stated)	none
CCC(=O)N1CCN(c2cc3c(cc2F)c(=O)c(C(=O)O)cn3CC)CC1	none
CC/C(=C\C(=O)c1cccnc1)Nc1ccc(C)c(C)c1	Scp1 inh 53 | Scp-1 conf inactive | Scp-1 MG ctr inactive
COc1ccc(S(=O)(=O)N(C)c2ccc(C(=O)N3CCC(C(N)=O)CC3)cc2)cc1OC	none
CCOC(=O)/C(C)=N/Nc1nc(-c2ccc(NC(C)=O)cc2)cs1	none
O=C(O)c1ccc(Oc2ccc(S(=O)(=O)c3ccc(C(=O)O)c(C(=O)O)c3)cc2)cc1	Scp1 inh 54.3 | Scp-1 conf 40.6 | Scp-1 MG ctr inactive | Scp1 DSF inactive
COc1ccc(OC)c(-c2csc(N(CC3CCCO3)C(=O)C3CCCCC3)n2)c1 (configuration not stated)	none
N[C@@H](C(=O)N[C@@H]1C(=O)N2C(C(=O)O)=C(Cl)CS[C@H]12)c1ccccc1	Scp1 inh 57.2 | Scp-1 conf 59.9 | Scp-1 MG ctr inactive | Scp1 DSF 7.4
Cc1ccc(CSCC(=O)N(C)CC(=O)Nc2ccccc2C(F)(F)F)cc1	none
CC(C)c1ccc(/C=C2\SC(=O)N(CC(=O)NC3C=CS(=O)(=O)C3)C2=O)cc1 (configuration not stated)	Scp1 inh 56.6 | Scp-1 conf 53.5 | Scp-1 MG ctr inactive | Scp1 DSF inactive
CN(C)CCOc1ccccc1-c1ccccc1	Scp1 inh 76.0 | Scp-1 conf inactive | Scp-1 MG ctr inactive
CCC(NS(=O)(=O)c1ccc2c(c1)NC(=O)C(C)C(=O)N2)c1cccs1 (configuration not stated)	none | Scp-1 conf inactive | Scp-1 MG ctr inactive
O=C(CSc1nnc(Nc2ccccc2F)s1)NC(=O)CN1CCCC1=O	Scp1 inh 63 | Scp-1 conf 57 | Scp-1 MG ctr inactive | Scp1 DSF inactive
N#CCCN(CCCN1CCOCC1)CN1C(=O)c2ccccc2C1=O	none (no result: Scp1 inh)
COc1ccccc1-c1ccc(/C=C2/C=C(CC(C)C)OC2=O)o1	none
Cc1cc(OCC(=O)OCC(=O)NCCN2C(=O)CSC2=O)ccc1Cl	none
CCc1noc(C)c1C(=O)Nc1cc(C(F)(F)F)ccc1-n1cncn1	Scp1 inh 65 | Scp-1 conf inactive | Scp-1 MG ctr inactive
CCn1c(NC)cc(=O)n(C)c1=O	Scp1 inh 78.6 | Scp-1 conf inactive | Scp-1 MG ctr inactive
CCOC(=O)Nc1ccc(N2CCOCC2)c(S(=O)(=O)N2CCOCC2)c1	none

Source: PubChem BioAssay
